According to ChEMBL document CHEMBL4339218, “Discovering New Casein Kinase 1d Inhibitors with an Innovative Molecular Dynamics Enabled Virtual Screening Workflow” (ACS Med Chem Lett, 2019):

Tests used:
[1] = biological target: T1, Casein kinase I isoform delta (Homo sapiens, UniProt P48730); experiment: Inhibition of CSNK1D (unknown origin) at 1 uM using CSNK1D/Ser/Thr 11 peptide incubated for 1 hr by FRET based Z'-LYTE assay relative to untreated control
Procedure, shortened: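 Single-point test at 1 μM ligand, in duplicate, reported as mean ± SD. Coupled-enzyme FRET readout in which a development protease cleaves only nonphosphorylated peptide. Development reagent B (1:16) then added. Coumarin/fluorescein emission ratio read after 400 nm excitation.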
Target sequence in this assay (P48730 whole entry, looked up, canonical isoform): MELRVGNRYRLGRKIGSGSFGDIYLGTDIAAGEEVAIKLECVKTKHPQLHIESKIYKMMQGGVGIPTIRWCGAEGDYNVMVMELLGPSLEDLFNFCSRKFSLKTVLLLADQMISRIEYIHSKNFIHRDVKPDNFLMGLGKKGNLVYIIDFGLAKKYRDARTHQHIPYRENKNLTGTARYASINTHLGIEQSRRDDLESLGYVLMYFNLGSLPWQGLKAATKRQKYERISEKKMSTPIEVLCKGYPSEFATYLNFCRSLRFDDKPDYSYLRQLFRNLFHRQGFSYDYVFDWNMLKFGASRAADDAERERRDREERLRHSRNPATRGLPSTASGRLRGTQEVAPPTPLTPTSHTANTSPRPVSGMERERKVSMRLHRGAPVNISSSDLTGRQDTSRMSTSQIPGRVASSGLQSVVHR

[2] = biological target: T1, Casein kinase I isoform delta; experiment: Inhibition of CSNK1D (unknown origin) using CSNK1D/Ser/Thr 11 peptide incubated for 1 hr by FRET based Z'-LYTE assay
Procedure, shortened: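 Full dose–response curve used for IC50. Duplicates, averaged with SD. Protease development reagent B (1:16) then added. Phosphorylation taken from the donor coumarin/acceptor fluorescein emission ratio at 400 nm excitation.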
Target sequence in this assay (P48730 whole entry, canonical isoform): as the sequence (P48730 whole entry, looked up, canonical isoform) above

SMILES	inhibition [1] [%]	IC50 [2] [nM]
O=C1CCCN1Cc1nnc(-c2ccc3[nH]nc(-c4ccc(F)cc4)c3c2)[nH]1	25	
Fc1ccc(-c2n[nH]c3ccc(-c4n[nH]c(CN5CCCC5)n4)cc23)cc1	53	848
CN(C)Cc1n[nH]c(-c2ccc3[nH]nc(-c4cccc(C(=O)Nc5ccc(F)cc5)c4)c3c2)n1	99	134

Next, values leading:

inhibition [1] [%]	IC50 [2] [nM]	SMILES
92		CNC(=O)c1ccc2[nH]nc(-c3cccc(C(=O)NCc4cnc(C)nc4N)c3)c2c1
57		CNC(=O)c1ccc2[nH]nc(-c3cccc(C(=O)Nc4cc(-c5ccccn5)n[nH]4)c3)c2c1
80	354	CNC(=O)c1ccc2[nH]nc(-c3cccc(C(=O)NCc4cccc5ccccc45)c3)c2c1
66	1030	C[C@@H](NC(=O)c1ccc2[nH]nc(-c3cccc(NS(C)(=O)=O)c3)c2c1)c1ccccc1
